Results as given in PMC7037572 (Journal of Advanced Research, 2020).

Legend:
Assay type in all cases: cell-based
Conditions in all cases: pre-treated 1 h, MSU 500 μg/ml 12 h
[1] = test system: MSU-treated THP-1 cells; assay: cAMP levels in MSU-treated THP-1 cells
[2] = test system: MSU-treated THP-1 cells; assay: IL-1β in culture supernatants of MSU-treated THP-1 cells
Summary of the method: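 PMA-differentiated THP-1 cells (ATCC) were pre-treated 1 h with the test compound or a reference P2Y14R antagonist, then stimulated with MSU (500 μg/ml) for 12 h. IL-1β in collected culture supernatants was measured by ELISA kit. n = 4 per group; mean ± SD; one-way ANOVA with Tukey test, p < 0.05.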

[3] = test system: NLRP3 inflammasome; assay: Western blot of NLRP3, ASC and Caspase-1 p20 in MSU-treated THP-1 cells
Summary of the method: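 THP-1 cells (PMA-differentiated, pre-treated 1 h, MSU 500 μg/ml 12 h) were lysed in RIPA buffer. Lysates were resolved by 8–12% SDS-PAGE and transferred to PVDF. After blocking, membranes took primary antibodies overnight at 4 °C, three TBST washes and HRP secondary antibodies for 2 h, with ECL detection. n = 4 per group; mean ± SD; one-way ANOVA/Tukey.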

## O=C(O)c1cc(-c2ccc(C3CCNCC3)cc2)c2ccc(-c3ccc(C(F)(F)F)cc3)cc2c1 [PPTN]
[1]
  effect on MSU-induced decrease of cAMP concentrations: reversed
[2]
  effect on IL-1β release into the supernatant: apparently inhibited the release of IL-1β
[3]
  effect on MSU-increased protein expressions of NLRP3, ASC and Caspase-1 p20: reversed
